ABCB1 inh: inhibitors of human ABCB1 transporter, ABCG2 counter-screen | CCRF-Adr cells, JC-1 efflux, flow cytometry | P08183 | inhibition, % at 6.6 µM | 190,000 compounds, 0.067% hits; in the data active = inhibition above about 40%;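 note: higher value means more JC-1 retained so stronger ABCB1 efflux block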
ABCG2 block: inhibitors of human ABCG2 transporter, ABCB1 counter-screen; 190,000 compounds, 0.1% hits; inhibition, % at 6.6 µM; Q9UNQ0; AID 1325; IgMXP3 cells, JC-1 efflux, flow cytometry;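 active = inhibition above 80%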
Target sequence (Q9UNQ0 whole entry, looked up): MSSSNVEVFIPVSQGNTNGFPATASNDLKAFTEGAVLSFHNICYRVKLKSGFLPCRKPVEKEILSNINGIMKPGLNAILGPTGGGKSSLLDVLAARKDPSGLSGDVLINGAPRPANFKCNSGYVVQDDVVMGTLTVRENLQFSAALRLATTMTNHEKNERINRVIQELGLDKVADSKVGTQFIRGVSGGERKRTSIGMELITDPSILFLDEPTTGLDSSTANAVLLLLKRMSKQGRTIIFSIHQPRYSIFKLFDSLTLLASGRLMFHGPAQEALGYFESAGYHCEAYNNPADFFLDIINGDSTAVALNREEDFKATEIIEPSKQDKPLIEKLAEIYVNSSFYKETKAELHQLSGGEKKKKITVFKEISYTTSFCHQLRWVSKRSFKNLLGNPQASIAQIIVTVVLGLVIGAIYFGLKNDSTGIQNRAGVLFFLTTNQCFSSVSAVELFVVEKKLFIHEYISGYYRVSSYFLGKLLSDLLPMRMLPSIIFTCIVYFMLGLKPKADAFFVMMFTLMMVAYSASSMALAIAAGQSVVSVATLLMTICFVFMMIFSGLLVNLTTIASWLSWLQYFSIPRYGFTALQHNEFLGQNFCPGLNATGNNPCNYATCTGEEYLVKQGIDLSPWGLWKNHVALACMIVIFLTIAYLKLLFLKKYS
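material = IgMXP3 (ABCG2) plus far-red-tagged CCRF-Adr (ABCB1) cells | amount = 3 million cells/mL, equal mix of both lines | also added = JC-1 transporter substrate | dosing = one concentration, 6.6 µM final | schedule = 10 min at 25 °C | measured by = flow cytometric JC-1 green MFI at 530 nm | read-out basis = percent efflux inhibition, scaled nicardipine 100% to DMSO 0%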
Arbovirus anti: blocks arbovirus infection | arbovirus infection cell-based antiviral screen | inhibition, % at 10 µM | 200,000 compounds, 0.37% hits; in the data active = inhibition above about 30%
RAM network inh: blocks the yeast RAM network; S. cerevisiae dse1pr::URA3 reporter, 5-FOA growth OD615, 2 d; analog-sensitive cbk1-as2 kinase mutant strain; inhibition, % at 50 µM; 190,000 compounds, 1.8% hits; AID 868;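 active = inhibition above a set limit, 3 SD over mean compound inhibition, cut at about 8.4% in these data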;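 note: inhibition rescues growth on 5-FOA so higher OD means more RAM inhibition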
A number is an active result; i = inactive; nt = no result shown. Most compounds without a hit are left out; they make up all but 2.3% or so of the library.

SMILES | ABCB1 inh | ABCG2 block | Arbovirus anti | RAM network inh
COc1ccc(NC(=O)c2cc3nc(-c4ccccc4)cc(-c4ccccc4)n3n2)c(OC)c1 | i | i | i | i
O=C(Nc1cccc(F)c1)c1ccc(-c2ccccc2Cl)o1 | i | i | i | 10.0
COCCCn1c(N)c(-c2nc3ccccc3n2C)c2nc3ccccc3nc21 | i | i | 44 | i
Cc1ccc(SCc2ccc(C(=O)Nc3cc([N+](=O)[O-])ccc3C)cc2)cc1 | i | i | i | 10
O=c1c2c3c(sc2nc(NCCO)n1CCc1ccccc1)CCCCC3 | i | i | i | i
CCOc1cc(N2CCOCC2)c(OCC)cc1NC(=O)c1ccc(OCc2c(C)noc2C)c(OC)c1 | i | i | i | 8.7
COc1ccc(OC)c(-c2csc(N(CC3CCCO3)C(=O)C3CCCCC3)n2)c1 (stereo not drawn) | i | i | i | i
CCOC(=O)c1c(NC(=O)c2cccs2)sc(CC)c1-c1cccs1 | i | i | i | 10
CC(/C=C/c1ccccc1)=N/NC(=O)c1nc2nc(C)cc(C)n2n1 | i | i | i | i
COc1ccc(NC(=O)c2ccc(-c3ccccc3Cl)o2)cc1 | i | i | i | 8.7
CCO[C@H]1OC(C(=O)N2CCOCC2)=C[C@@H](c2ccccc2)[C@@H]1CCCO | i | i | i | i
Cc1ccc(NC(=O)c2ccc(CSc3ccccn3)cc2)cc1 | i | i | i | 8.4
Cc1nc2ccc(NC(=O)c3cccs3)cc2c(=O)n1Cc1ccc(Cl)cc1 | i | i | i | i
CCn1c(SCC(=O)N2CCN(c3ccccc3)CC2)nnc1-c1ccoc1C | i | i | i | i
Cc1ccc([N+](=O)[O-])cc1NC(=O)c1ccccc1 | i | i | i | i
O=C(Nc1cccc(O)c1)c1cc2nc(-c3ccccc3)cc(-c3ccccc3)n2n1 | i | i | i | 9.7
NC(N)=NS(=O)(=O)c1ccc(NC(=S)NC(=O)c2ccc3c(c2)OCO3)cc1 | i | i | i | 9.1
COc1ccc(O[C@H]2C=C[C@@H](c3ccccc3)O[C@@H]2COC(=O)CC/C(C)=N/O[C@@H](C)CN2CCCCc3nc(C)c(C)cc32)cc1 | i | i | i | i
COc1cc(OC)c2c(OC)cccc2n1 | i | i | i | i
O=C(N/C(=C/c1cn(-c2ccccc2)nc1-c1ccccc1)C(=O)N1CCOCC1)c1ccc(Cl)cc1Cl | i | i | i | 8.9
O=C(Nc1nc(-c2ccccc2)ns1)c1cccs1 | i | i | 30 | i
Cc1ccc(NC(=O)CSc2nn(-c3ccc(Cl)cc3)c(=S)s2)cc1S(=O)(=O)N(C)C | i | i | i | 11
O=c1[nH]c(=O)n(Cc2ccco2)c2c1C(C(F)(F)F)(C(F)(F)F)N=C(c1ccc(F)cc1)N2 | i | i | i | 8.8
CCOC(=O)Cn1c(N2CCOCC2)nc2c1c(=O)[nH]c(=O)n2C | i | i | i | i
CCOC(=O)c1c(NC(=O)COc2ccccc2)sc2c1CC(C)(C)NC2(C)C | i | i | i | i
SMILES | ABCB1 inh | ABCG2 block | Arbovirus anti | RAM network inh
Cc1ccc(S(=O)(=O)N(CC(=O)Nc2cccc(N(C)S(C)(=O)=O)c2)c2ccc(Cl)c(Cl)c2)cc1 | i | i | i | i
CCOc1ccc2c(=O)c(Oc3ccccc3)c(C)oc2c1 | i | i | i | i
CCOC(=O)c1c(C)[nH]c(N=Nc2ccc(C)cc2C)c1C | i | i | i | i
COc1ccc(C2CC3(CC(C)(C)NC(=S)N3)Oc3cc(O)cc(C)c32)cc1 (stereo not drawn) | i | i | i | 9.7
CCOC(=O)CCN(Cc1cccs1)S(=O)(=O)c1ccc(F)cc1 | i | i | i | i
COc1ccc(NC(=S)NCCC(c2ccccc2)c2ccccc2)c(OC)c1 | i | i | i | i
c1ccc(-c2nc(NCc3ccco3)c3oc4ccccc4c3n2)cc1 | i | i | i | 11
O=C(c1ccco1)N(Cc1cccc([N+](=O)[O-])c1)c1ccc(Br)cc1 | i | i | i | 9.3
CN(Cc1ccccc1NC(=O)c1ccc(S(=O)(=O)N(C)C)cc1)C1CCCCC1 | i | i | 47 | i
Cc1ccc(S(=O)(=O)N2CCCC2C(=O)OCc2ccccc2)cc1 (stereo not drawn) | i | i | i | 9.4
Cc1nnc(SCCCN2C(=O)c3ccccc3C2=O)o1 | i | i | i | i
COc1ccccc1N1CCN(CCOc2c(OC)cccc2OC)CC1 | i | i | i | i
Cc1ccc(S(=O)(=O)Oc2ccc(C3C4=C(CCCC4=O)N(CCC(=O)O)C4=C3C(=O)CCC4)cc2Cl)cc1 | i | i | i | 8.9
Cc1ccc(-n2ncc3c(=O)[nH]c(SCC(=O)N4CCN(c5ccccc5)CC4)nc32)cc1 | i | i | i | i
CCCc1cc(=O)[nH]c(SCC(=O)Nc2ccc(C)cc2)n1 | i | i | i | 8.5
FC(F)(F)c1nc(N2CCCC2)ncc1-c1nnnn1-c1ccc(Cl)cc1 | i | i | i | i
CCOc1ccccc1C(=O)Nc1ccccc1-c1ccccc1 | i | i | i | 9.6
CCCCCc1c(C)nc(N2CCc3ccccc32)[nH]c1=O | i | i | i | 9.9
O=[N+]([O-])c1cc(C2Nc3cccc4cccc(c34)N2)ccc1Cl | i | i | i | 11
COCCn1c(=S)[nH]c2cc(OC)c(OC)cc2c1=O | i | i | i | i
O=C(COC(=O)c1ccc2ccccc2n1)Nc1ncc(C(F)(F)F)cc1Cl | i | i | i | i
CS(=O)(=O)N(Cc1ccc(Cl)cc1)c1ccc(C(=O)NCCC2=CCCCC2)cc1 | i | i | i | 9.8
CCOC(=O)C1CCCN(Cc2ccccc2C)C1 (stereo not drawn) | i | i | i | i
COC(=O)c1ccc(C(=O)OC)c(NC(=S)N2CC(C)CC(C)C2)c1 (stereo not drawn) | i | i | i | i
COc1ccc(S(=O)(=O)N2CCCCCC2)cc1N(C)S(=O)(=O)c1ccccc1 | i | i | i | 10
SMILES | ABCB1 inh | ABCG2 block | Arbovirus anti | RAM network inh
O=C(NCc1ccc2c(c1)OCO2)c1ccc(NS(=O)(=O)c2ccc3c(c2)OCCO3)cc1 | i | i | i | 8.5
Cc1cccc(-c2noc(CN(C(=O)/C=C/c3ccccc3Cl)C(C)C)n2)c1 | i | i | i | 11.3
COc1ccc(CCn2c(C)cc(C(=O)CCl)c2C)cc1OC | i | i | i | i
O=C(c1ccco1)N(Cc1ccc([N+](=O)[O-])cc1)c1ccc(Br)cc1 | i | i | i | 8.4
COc1ccc(C=C(c2ccc(OC)cc2)c2ccc(OC)cc2)cc1 | i | i | i | 8.5
COc1cccc(NC(=O)C2CCN(S(=O)(=O)c3ccc4c(c3)OCCO4)CC2)c1 | i | i | i | i
CCOc1cc(C2c3c(oc4cc(C)c(Cl)cc4c3=O)C(=O)N2Cc2ccco2)ccc1O (stereo not drawn) | i | i | i | 8.4
Cc1cc(NS(=O)(=O)c2ccc(NC(=O)C(C)Oc3ccc4c(C)cc(=O)oc4c3)cc2)no1 (stereo not drawn) | i | i | i | 10
CCCOc1ccc(Cn2c(C)nc([N+](=O)[O-])c2SCC(O)COC)cc1[N+](=O)[O-] (stereo not drawn) | i | i | i | i
c1ccc(-c2n[nH]c3ccccc23)cc1 | i | i | i | i
O=C(Nc1nc(-c2ccccc2)cs1)c1ccc(=O)[nH]c1 | i | i | 38 | i
COc1ccccc1N(CC(O)CN(c1ccccc1)S(C)(=O)=O)S(=O)(=O)c1ccccc1 (stereo not drawn) | i | i | i | i
COc1cccc(OCCn2cc(C(=O)c3ccco3)c3ccccc32)c1 | i | i | i | 10
CCOc1ccccc1C(=O)Nc1ccccc1O | i | i | i | i
O=C(N/N=C/c1cccc([N+](=O)[O-])c1)c1ccc(CN2CCOCC2)cc1 | i | i | i | i
Cc1oc(C(C)(C)C)c(CN2CCCC2)c1C(=O)O | i | i | i | i

High-throughput results deposited in PubChem by several laboratories.
